Assay outcomes from PubChem BioAssay.
The entries come from a sample that favours hits as a whole.
ALR H2O2 inh: human ALR oxidase inhibition via reduced H2O2. purified ALR, DTT oxidation, H2O2 HRP-luminol luminescence. 290,000 compounds, 3.8% hits. inhibition, % (concentration not given with the values);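 active = mean replicate inhibition above about 79%, with every replicate also reaching it, limit read from the data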
Target sequence (P55789 whole entry, looked up): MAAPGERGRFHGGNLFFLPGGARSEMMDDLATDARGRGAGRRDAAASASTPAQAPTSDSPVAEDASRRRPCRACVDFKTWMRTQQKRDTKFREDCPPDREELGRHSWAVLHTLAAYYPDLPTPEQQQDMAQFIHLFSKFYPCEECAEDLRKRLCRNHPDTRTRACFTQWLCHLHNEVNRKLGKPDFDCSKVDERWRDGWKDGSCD
T cell modulator: modulates CD8 T cell binding to vesicles. 2C CD8+ T cell-vesicle binding, flow cytometry; hits give low values. AID 2052. 330,000 compounds, 0.068% hits. response (vesicle binding), % at 7 µM;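 active = response, share of CD8 T cells binding vesicles, and their 90th percentile fluorescence all below set limits, cut at about 80% in these data, passing the limit was not always enough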;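 also: values below 100% mean blocked vesicle binding to the CD8+ T cells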
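material = purified 2C TCR transgenic mouse naive CD8+ T cells | controls = Unloaded micro-vesicles (low), QL9 vesicles with 0.7% DMSO (high) | detection = cytometric PE anti-B7-1 and Alexa647 anti-CD8 signals after 1% paraformaldehyde fixation | incubation = binding step 1.5 h, 37 °C, antibody labelling 20 min, ice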
Glyco luc inh: N-linked glycosylation inhibition; D54 ERlucT glycosylation luciferase reporter, 24 h; percent of 100 nM tunicamycin response; reporter increase, % at 12.5 µM; 360,000 compounds, 0.23% hits; AID 588692;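 active = mean luciferase reporter signal, scaled so untreated is 0 and the glycosylation-blocking control 100, at or above a set limit in every replicate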;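 also: luciferase carries N-glycosylation sites so blocking glycosylation raises the light; 0% = median of neutral control wells and 100% = median of 100 nM tunicamycin wells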
* marks the source's active call; other numbers are inactive results; i = inactive; nt = no result given.

SMILES | ALR H2O2 inh | T cell modulator | Glyco luc inh
CC1CCCC(NC(=O)CN2C(=O)NC(C)(c3cc(F)ccc3F)C2=O)C1C (stereo not drawn) | 0 | 403 | 1
COc1cc(OC)cc(-c2c(C#Cc3ccsc3)c3cc(-c4ccc(C(N)=O)cc4)ccc3n2C)c1 | -3 | 444 | -6
CCCCCCCC(=O)N/N=C/c1ccco1 | 43 | 351 | -1
CCC(C)c1ccc(S(=O)(=O)N2CCN(CC(O)COCC3CCCO3)CC2)cc1 (stereo not drawn) | nt | nt | 4
CCOc1ccc(Nc2nc(N(C)c3ccccc3)nc(N)c2[N+](=O)[O-])cc1 | 2 | 239 | 36*
CC(=O)N/N=C/c1cc(C)n(-c2ccc(Br)cc2)c1C | 98* | 0 | -6
CCOC(=O)C1CCN(C(=O)CCn2c(=O)c3cccn3c3cccnc32)CC1 | -3 | 212 | 2
S=C(Nc1cccnc1)N1CCN(c2ccccc2Cl)CC1 | 8 | 212 | 1
N=C1C(=O)OCC1c1ccccc1NC(=O)c1ccccc1 (stereo not drawn) | -3 | 144 | 1
CC(=O)N/C(=C\c1ccccc1)C(=O)OCc1cccc(S(=O)(=O)N(C)C)c1 | -3 | 145 | 0
CC(C)(C)OC(=O)N1CSC[C@H]1C(=O)NC[C@H](CC(=O)O)c1ccc(Cl)cc1 | nt | 0 | 2
Cc1ccsc1/C=C1\SC(N)=NC1=O | -9 | 337 | 0
Cc1ccc(S(=O)(=O)N(C)CC(=O)OCC(=O)NC(=O)Nc2ccc3c(c2)OCCO3)cc1 | -7 | 569 | -2
Cc1ccc(CNc2ccc3c(c2)ncn3C)cc1 | 67 | 145 | 1
CCCCCn1c(NC2CCCCC2)nc2c1c(=O)[nH]c(=O)n2C | 30 | 294 | 0
CCCNc1nc2ccccc2n2c(C)nnc12 | 0 | 472 | 40*
COc1cccc(CC(=O)N2CCC(n3nccc3NC(=O)C3CCOC3)CC2)c1 (stereo not drawn) | 4 | 436 | -1
COc1ccc(CCCNC(=O)C2Cc3c(-c4ccc5c(c4)OCO5)ccnc3O2)cc1 (stereo not drawn) | nt | nt | 16
CC(C)n1nc(Cc2cccc3ccccc23)c(C#N)c1N | -6 | 739 | -6
Cc1ccc(S(=O)(=O)NC(=O)C2(C)CCN2C(=O)CCc2ccc(Cl)cc2Cl)nc1 (stereo not drawn) | nt | nt | 0
CSCCC(NC(=O)c1ccco1)C(=O)NCC1CCCO1 (stereo not drawn) | -8 | 376 | 0
Cc1ccc(S(=O)(=O)NC(=O)C2(C)CCN2C(=O)Cc2ccc(C(C)(C)C)cc2)nc1 (stereo not drawn) | nt | nt | 0
FC(F)(F)c1ccc(-c2nc(=S)[nH][nH]2)cc1 | 99* | 207 | 2
Cc1cccc(C(=O)Nc2ccc(C(=O)c3ccccc3)cc2)c1 | -9 | 604 | -2
O=C(O)CCCCCn1c(O)c(C=C2N=c3ccccc3=N2)sc1=S | -4 | 288 | 3
SMILES | ALR H2O2 inh | T cell modulator | Glyco luc inh
COc1ccc(CN2C(=O)C(CC(=O)NC3CCCC3)CC(C(=O)N(C)C)=C2C)cc1 (stereo not drawn) | nt | nt | 3
CN(C)S(=O)(=O)c1cccc(NC(=S)NNC(=O)c2cc3ccccc3cc2O)c1 | 45 | 0 | -3
c1ccc(Cn2nnnc2C(c2cccs2)N2CCCCCC2)cc1 (stereo not drawn) | -2 | 292 | -9
CCOc1ccc(Nc2nc(Cc3nnc(SCC(=O)O)o3)cs2)cc1 | 87* | 439 | -2
Cc1cc(C)nc(SCC(=O)c2ccc(O)c(O)c2)n1 | 18 | 270 | -2
O=C(Nc1ccc2c(c1)OCO2)c1ccc(Br)o1 | -6 | 476 | 4
Cc1ncc([N+](=O)[O-])n1Cc1cccc(F)c1 | 27 | 72* | -1
COc1ccc(S(=O)(=O)CCC(=O)NCc2ccc(C)o2)cc1 | 86* | 157 | 1
Cc1nnc(N2C(=O)C(O)=C(C(=O)c3ccco3)C2c2ccc(C(C)C)cc2)s1 (stereo not drawn) | 97* | 306 | 1
Cc1ccsc1/C=N/Nc1nc2ccccc2[nH]1 | nt | nt | -7
Oc1ccc(-c2nc(-c3ccc(O)c(O)c3)cs2)cc1 | 99* | 344 | 12
NC(=O)/C(N=Nc1ccccc1)=N/Nc1ccccc1 | -40 | 602 | 0
COc1cc(/C=N/NC(=O)c2nc(C)cc(C)n2)ccc1O | 99* | 205 | 2
N#C/C(=C\c1ccncc1)C(=O)Nc1ccc(C(=O)O)cc1 | 95* | 274 | 3
O=C(CSc1nnc(-c2ccc(O)cc2)o1)Nc1ccccc1Br | -9 | 163 | -3
CC(=O)Nc1ccc(NC(=O)c2ccc3c(c2)CCN3S(C)(=O)=O)cc1 | -5 | 220 | -2
FC(F)(F)c1ccccc1Cc1c(C2CCCCC2)nc2c3ccccc3ccn12 | nt | nt | 2
COc1ccc(NCc2nc3ccccc3n2CCOc2ccccc2)cc1 | -10 | 94 | 2
Fc1ccccc1Nc1n[nH]c(=S)s1 | 99* | 277 | -1
O=C(COc1coc(CN2CCN(c3ccccc3)CC2)cc1=O)NCC1CCCO1 (stereo not drawn) | 93* | 226 | -1
